Measurements gathered from unrelated publications.
FGFR4: Fibroblast growth factor receptor 4 (FGFR4, Homo sapiens, UniProt P22455)

SMILES | target | observed | action | technique | concentration | endpoint | value
Cc1cnc(NC2CCOCC2)nc1-n1cnc(C(=O)NC(CN)c2cc(F)cc(Cl)c2)c1 (centres unmarked) | FGFR4 | enzyme activity | inhibitor | radiometric | 1 µM | remaining activity | 105%
CC(C)(O)[C@H]1CC[C@H](Nc2ccc3ncc(-c4cccc(C(F)(F)F)c4)n3n2)CC1 | FGFR4 | enzyme activity | inhibitor | – | 1 µM | remaining activity | 108%
COc1cc2nccc(Oc3ccc(NC(=O)c4c5n(n(-c6ccc(F)cc6)c4=O)CCCC5)cc3)c2cc1OC | FGFR4 | enzyme activity | inhibitor | – | 0.1 µM | inhibition | 5%
O=C1NC(=O)c2cc(Nc3ccc(F)cc3)c(Nc3ccc(F)cc3)cc21 | FGFR4 | cell-free assay | – | – | 0.5 µM | remaining signal | 95.5%
CCCOc1ccc(OC)c(F)c1C(=O)c1ccc(C(=O)N[C@@H]2CNC[C@H]2NC(=O)c2ccc3[nH]ncc3c2)cc1 | FGFR4 | enzyme activity | inhibitor | – | 10 µM | remaining activity | 75%
COc1cc(-c2cn(C3CCc4c(F)cccc4N(CC(F)(F)F)C3=O)nn2)ccc1-n1cnc(C)c1 (centres unmarked) | FGFR4 | cell-free assay | – | competition with immobilised ligand | 1 µM | remaining binding | 100%
Nc1ncnc2occ(-c3ccc(NC(=O)Nc4cc(C(F)(F)F)ccc4F)cc3)c12 | FGFR4 | cell-free assay | – | – | 20 µM | remaining signal | 0.1%
O=C(Nc1cccnn1)N1CCC(=Cc2cccc(Oc3ccc(C(F)(F)F)cn3)c2)CC1 | FGFR4 | cell-free assay | – | competition with immobilised ligand | 1 µM | remaining binding | 100%
C=CC(=O)Nc1cc(Nc2nccc(Nc3cc(Cl)c(F)cc3C(C)(C)O)n2)c(OC)cc1N1CC[C@@H](N(C)C)C1 | FGFR4 | enzyme activity | inhibitor | – | 1 µM | inhibition | 2%
CC(C)(O)c1cncc(-c2nc3ccc(F)cc3n2C2CC2)c1 | FGFR4 | cell-free assay | – | competition with immobilised ligand | 1 µM | remaining binding | 100%
CC(C)(C)c1nc(-c2cccc(NS(=O)(=O)c3c(F)cccc3F)c2F)c(-c2ccnc(N)n2)s1 | FGFR4 | enzyme activity | inhibitor | radiometric | 1 µM | remaining activity | 93%
CC/C(=N\NC(=O)NCc1cccc(O)c1)c1ccc(O)c(C)c1O | Fibroblast growth factor receptor 4 (FGFR4, Homo sapiens, UniProt P22455, V550L) | enzyme activity | inhibitor | – | 0.1 µM | inhibition | 3.5%
CCCCN(CCCC)C(=O)CN1C[C@H](c2cc(OC)c3c(c2)OCO3)[C@@H](C(=O)O)[C@@H]1CC(C)(C)CCC | FGFR4 | cell-free assay | – | competition with immobilised ligand | 1 µM | remaining binding | 100%
COc1ccc(COc2ccc(Cc3cnc(N)nc3N)cc2OC)cc1 | FGFR4 | cell-free assay | – | – | 0.5 µM | remaining signal | 99.7%
Cc1sc(C(=O)NC2COC2)cc1-n1cc(NC(=O)Nc2c(F)cccc2Cl)cn1 | FGFR4 | enzyme activity | inhibitor | – | 10 µM | remaining activity | 96.8%
CNC(=O)c1cc(Oc2ccc(NC(=O)Nc3ccc(Cl)c(C(F)(F)F)c3)cc2)ccn1 | FGFR4 | enzyme activity | inhibitor | – | 10 µM | inhibition | 47%
Cc1cc(NC(=O)c2cccc3cc(-c4cccc5[nH]nc(N)c45)ccc23)ccc1F | FGFR4 | enzyme activity | inhibitor | – | 0.1 µM | activity vs control | 101%
CC(=O)N1CCC(c2ccc(C(=O)NC3=NCCN3)cc2C(F)(F)F)CC1 | FGFR4 | cell-free assay | – | competition with immobilised ligand | 1 µM | remaining binding | 88%
CCN(CC)CCNC(=O)c1c(C)[nH]c(/C=C2\C(=O)Nc3ccc(F)cc32)c1C | FGFR4 | enzyme activity | inhibitor | – | 0.3 µM | inhibition | -11%
CS(=O)(=O)N1CCCC(NC(=O)[C@H](CCC2CCCCC2)NC(=O)c2ccc(CNC(=O)c3cnc4ccccn34)cc2)C1 (some centres unmarked) | FGFR4 | cell-free assay | – | competition with immobilised ligand | 0.1 µM | remaining binding | 100%
Cc1ccc(Nc2nccc(N(C)c3ccc4c(C)n(C)nc4c3)n2)cc1S(N)(=O)=O | FGFR4 | cell-free assay | – | – | 0.5 µM | remaining signal | 68.3%
Cc1cc(-n2nc(Cc3cc(F)cc(C(F)(F)F)c3)nc2C)ccc1C(N)=O | FGFR4 | cell-free assay | – | competition with immobilised ligand | 1 µM | remaining binding | 100%
COc1cc2ncnc(Nc3ccc(Oc4ccccc4)c(C)c3C)c2cc1OC | FGFR4 | enzyme activity | inhibitor | – | 1 µM | inhibition | -1%
